Assay results from paper PMC4128068 (British Journal of Pharmacology, 2014).

What was measured:
[1] = molecular target: T1, volume-sensitive outwardly rectifying Cl− conductance (VSORC) (Mus musculus, UniProt Q80WG5); type: cell-based; conditions: CFTR-expressing cells
T1 sequence (Q80WG5 1-810): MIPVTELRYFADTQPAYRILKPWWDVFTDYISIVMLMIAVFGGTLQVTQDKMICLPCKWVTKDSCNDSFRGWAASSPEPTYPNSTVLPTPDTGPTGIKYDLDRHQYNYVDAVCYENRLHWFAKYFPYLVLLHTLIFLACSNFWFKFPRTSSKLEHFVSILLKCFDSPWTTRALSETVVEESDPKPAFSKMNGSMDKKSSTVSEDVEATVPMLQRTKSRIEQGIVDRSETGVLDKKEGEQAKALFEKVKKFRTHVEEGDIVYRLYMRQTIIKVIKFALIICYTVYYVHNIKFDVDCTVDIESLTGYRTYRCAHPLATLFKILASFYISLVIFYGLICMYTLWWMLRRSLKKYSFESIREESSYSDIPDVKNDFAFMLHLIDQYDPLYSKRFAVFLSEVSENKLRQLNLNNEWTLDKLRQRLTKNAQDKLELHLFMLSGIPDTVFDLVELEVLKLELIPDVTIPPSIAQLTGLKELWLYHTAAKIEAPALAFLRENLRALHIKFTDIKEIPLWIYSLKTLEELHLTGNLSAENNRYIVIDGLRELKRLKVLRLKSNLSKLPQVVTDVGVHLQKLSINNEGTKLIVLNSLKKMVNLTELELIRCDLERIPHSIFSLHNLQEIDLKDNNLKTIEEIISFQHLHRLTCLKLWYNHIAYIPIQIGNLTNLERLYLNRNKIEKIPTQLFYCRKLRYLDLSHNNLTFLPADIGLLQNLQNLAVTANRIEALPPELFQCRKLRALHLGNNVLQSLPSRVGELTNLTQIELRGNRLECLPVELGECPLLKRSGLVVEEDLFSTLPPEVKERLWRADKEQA
In short: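 Ruptured whole-cell patch clamp on kidney cells. Pipette: 140 mM NMDGCl, 10 HEPES pH 7.4, 5 EGTA, 5 MgATP. VSORC was activated by switching from a mannitol-containing NMDGCl bath (320–330 mOsm) to a mannitol-free one (285–290 mOsm). Test compound (0.5–10 µM) was perfused after 3–4 min. Cells were held at −40 mV with 400 ms steps from −100 to +100 mV. Slopes (−100 to −60 and +60 to +100 mV) were normalised to the hypotonic maximum; 5–6 cells.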

[2] = molecular target: CFTR-like Cl− conductance (Mus musculus, UniProt P26361); type: cell-based
In short: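 Ruptured whole-cell patch clamp on cultured kidney DCT cells. CFTR current activated with forskolin (1–10 µM); once fully developed (3–4 min), test compound was perfused at rising concentrations (0.5, 1, 5, 10 µM). Holding potential −40 mV; eleven 400-ms steps from −100 to +100 mV in +20 mV increments. Current read 350 ms after pulse onset; mean ±SEM of six to eight cells.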

human CFTR = conditions: 20 µM; oocyte expression system; ref Stahl et al., 2012; cited from earlier work
[3] = tested on: shark 'CFTR-like' protein; conditions: 25 µM; oocyte expression system; ref Stahl et al., 2012; cited from earlier work
[4] = tested on: Ca2+-dependent Cl− conductance (CaCC); assay: whole-cell patch-clamp, ionomycin-activated CaCC in CFTR-expressing kidney cells; type: cell-based, mouse
In short: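 Ruptured whole-cell patch clamp on kidney cells, with the NMDGCl pipette solution (5 EGTA, 5 MgATP, pH 7.4). CaCC was activated with 2 µM ionomycin, and test compound (1, 5, 10 µM) was perfused once current peaked. Cells were held at −40 mV with 400 ms steps from −100 to +120 mV. Slopes (+60 to +120 mV) were normalised to the uninhibited maximum; 5–6 cells. IC50 came from Hill fits.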

PS120 cells = assay: MTT assay on non–CFTR-expressing cells; type: cell-based, hamster; conditions: 24 h
In short: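 PS120 cells in 1% serum were exposed to increasing test compound concentrations for 24 h. They were then incubated 1 h with 0.5 mg mL−1 MTT in phenol red-free DMEM:F12 with 5% serum at 37°C. Cells were lysed in 10% SDS/0.01 N HCl overnight and OD read at 562 nm. Values were normalised to vehicle, means (SEM) of eight experiments.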

[5] = tested on: kidney PCT cells (CFTR-expressing); assay: LIVE/DEAD cell viability/cytotoxicity assay; type: cell-based, mouse; conditions: 24 h
In short: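 Confluent mouse kidney PCT monolayers in 1% serum were exposed to the test compound (0.5–50 µM) for 24 h. Live cells were stained with calcein-AM (green) and dead cells with […] (red). Green and red pixels were quantified on three micrographs per well. Values were normalised to 100% live cells in controls, as means ±SEM of 3–6 experiments.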

[6] = tested on: kidney PCT cells (CFTR-expressing); assay: MTT assay on CFTR-expressing cells; type: cell-based, mouse; conditions: 24 h

CFTR-like Cl− conductance, sequence (P26361 whole entry, the tested form may be a part): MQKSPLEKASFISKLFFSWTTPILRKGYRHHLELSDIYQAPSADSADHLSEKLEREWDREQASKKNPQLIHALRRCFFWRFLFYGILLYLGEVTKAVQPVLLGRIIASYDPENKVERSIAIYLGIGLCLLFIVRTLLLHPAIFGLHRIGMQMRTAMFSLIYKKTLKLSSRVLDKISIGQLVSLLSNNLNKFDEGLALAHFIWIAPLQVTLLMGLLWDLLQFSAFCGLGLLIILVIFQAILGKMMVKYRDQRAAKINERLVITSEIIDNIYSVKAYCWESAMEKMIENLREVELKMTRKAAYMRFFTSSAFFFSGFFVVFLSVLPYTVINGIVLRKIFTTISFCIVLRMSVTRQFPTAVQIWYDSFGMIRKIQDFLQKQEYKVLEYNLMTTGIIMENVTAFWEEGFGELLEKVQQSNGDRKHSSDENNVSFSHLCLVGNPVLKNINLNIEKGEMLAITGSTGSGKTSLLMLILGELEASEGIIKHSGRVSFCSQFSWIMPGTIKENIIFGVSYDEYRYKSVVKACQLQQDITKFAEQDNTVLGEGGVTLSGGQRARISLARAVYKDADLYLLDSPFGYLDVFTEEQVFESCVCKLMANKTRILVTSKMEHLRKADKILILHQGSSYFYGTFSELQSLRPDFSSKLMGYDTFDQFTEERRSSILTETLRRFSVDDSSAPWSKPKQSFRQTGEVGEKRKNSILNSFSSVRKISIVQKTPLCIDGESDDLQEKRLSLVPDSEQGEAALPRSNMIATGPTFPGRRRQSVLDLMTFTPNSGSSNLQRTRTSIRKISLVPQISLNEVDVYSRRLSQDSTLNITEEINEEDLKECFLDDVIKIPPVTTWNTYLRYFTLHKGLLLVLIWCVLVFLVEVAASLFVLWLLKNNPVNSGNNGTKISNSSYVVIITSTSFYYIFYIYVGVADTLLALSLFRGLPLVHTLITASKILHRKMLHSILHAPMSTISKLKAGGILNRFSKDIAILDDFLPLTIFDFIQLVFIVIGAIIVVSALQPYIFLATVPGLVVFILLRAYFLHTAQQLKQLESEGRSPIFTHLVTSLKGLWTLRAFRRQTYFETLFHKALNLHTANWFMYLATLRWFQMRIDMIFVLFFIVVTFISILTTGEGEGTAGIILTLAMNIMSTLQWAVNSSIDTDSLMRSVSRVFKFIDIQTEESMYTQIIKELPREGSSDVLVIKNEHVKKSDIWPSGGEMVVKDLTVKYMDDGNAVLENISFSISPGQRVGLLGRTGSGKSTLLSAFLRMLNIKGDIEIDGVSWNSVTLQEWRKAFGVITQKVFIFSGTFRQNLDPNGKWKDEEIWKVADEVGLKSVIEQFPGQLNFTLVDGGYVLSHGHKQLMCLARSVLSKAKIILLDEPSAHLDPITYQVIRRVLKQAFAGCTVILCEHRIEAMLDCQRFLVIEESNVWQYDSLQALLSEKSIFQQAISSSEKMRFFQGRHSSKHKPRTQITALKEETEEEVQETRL

inhibition of the remaining fraction of the VSORC current ([1]; 100 µM, after CFTRinh-172) | SMILES | inhibition of the CFTR conductance ([2]; 5 µM) | concentration of maximal inhibition of the CFTR-like current ([2]; forskolin-activated, tested 0.5, 1, 5, 10 µM) [µM] | inhibition of human CFTR (human CFTR) [%] | inhibition of VSORC ([1]; 10 µM, negative and positive potentials) [%] | IC50 ([1]; read-out: IC50 towards VSORC-mediated Cl− currents, either at negative or positive potentials) [µM] | effect on VSORC conductance ([1]; up to 1 µM) | inhibition of shark 'CFTR-like' protein [3] [%] | inhibition of the CaCC ([4]; 5 µM) | effect on the CaCC ([4]; up to 10 µM, ionomycin 2 µM) | concentration decreasing cell viability (MTT) (PS120 cells) [µM] | effect on cell viability (live/dead labelling) ([5]; 50 µM) | effect on cell viability (live/dead labelling) ([5]; 1 to 20 µM) | effect on cell viability (MTT) ([6]; 20 µM and even 10 µM) | effect on cell viability (MTT) ([6]; 50 µM)
completely inhibited | O=C(O)c1cc([N+](=O)[O-])ccc1NCCCc1ccccc1 [NPPB, 5-nitro-2-(3-phenylpropylamino)-benzoic acid] |  |  |  |  |  |  |  |  |  |  |  |  |  | 
 | O=C(O)c1ccc(C=C2SC(=S)N(c3cccc(C(F)(F)F)c3)C2=O)cc1 [CFTRinh-172, 3-[(3-trifluoromethyl)phenyl]-5-[(4-carboxyphenyl)methylene]-2-thioxo-4-thiazolidinone] | full inhibition | 5 | ~50 | ~50 | 12 | did not affect | 10 | no noticeable inhibition | did not affect | 5 | induced cell death | no significant effect on cell viability | marked effect | dramatic decrease of the cell viability
